According to ChEMBL document CHEMBL3785069, “Tumour-specific cytotoxicity and structure-activity relationships of novel 1-[3-(2-methoxyethylthio)propionyl]-3,5-bis(benzylidene)-4-piperidones” (Bioorg Med Chem, 2016):
Active and inactive are the calls of the source. The rule behind the calls is not given here.

What was measured:
[1] = Cytotoxicity against human Molt4/C8 cells after 72 hrs by MTT assay; format: functional, cell-based; conditions: MOLT-4, 72 h
Procedure, shortened: (§1)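 Leukemic cells exposed to a concentration series of each compound in RPMI 1640 medium at 37 °C, 72 h for Molt4/C8 and CEM, 48 h for L1210.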

[2] = test system: CCRF-CEM; assay: Cytotoxicity against human CEM cells after 72 hrs by MTT assay; format: functional, cell-based; procedure, shortened: as §1
[3] = test system: L1210; assay: Cytotoxicity against mouse L1210 cells after 48 hrs by MTT assay; format: functional, cell-based; conditions: L1210, 48 h; procedure, shortened: as §1
[4] = Cytotoxicity against human HSC2 cells after 48 hrs by MTT assay; format: functional; conditions: HSC-2, 48 h
Procedure, shortened: (§2)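 Oral carcinoma (HSC-2, HSC-3, HSC-4) and nonmalignant HGF and HPLF cells incubated with graded compound concentrations at 37 °C for 48 h in DMEM plus 10% heat-inactivated FBS. Viability read by MTT. CC50 from duplicate runs, differing by under 10% at each concentration.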

[5] = Cytotoxicity against human HSC3 cells after 48 hrs by MTT assay; format: functional; conditions: HSC-3, 48 h; procedure, shortened: as §2
[6] = Cytotoxicity against human HSC4 cells after 48 hrs by MTT assay; format: functional; conditions: HSC-4, 48 h; procedure, shortened: as §2
[7] = Cytotoxicity against human HGF cells after 48 hrs by MTT assay; format: cell-based; procedure, shortened: as §2
[8] = Cytotoxicity against human HPLF cells after 48 hrs by MTT assay; format: cell-based; procedure, shortened: as §2
[9] = test system: HSC-2; assay: Selectivity index, ratio of average CC50 for human HGF and HPLF cells to CC50 for human HSC2 cells; conditions: pooled result: one value given for 2 cell lines, strains, targets or settings
[10] = test system: HSC-3; assay: Selectivity index, ratio of average CC50 for human HGF and HPLF cells to CC50 for human HSC3 cells; conditions: pooled result: one value given for 2 cell lines, strains, targets or settings
[11] = test system: HSC-4; assay: Selectivity index, ratio of average CC50 for human HGF and HPLF cells to CC50 for human HSC4 cells; conditions: pooled result: one value given for 2 cell lines, strains, targets or settings
[12] = test system: HSC-2; assay: Induction of apoptosis in human HSC2 cells assessed as PARP1 cleavage at 0.4 uM after 24 hrs by SDS-PAGE method; format: functional, cell-based
Procedure, shortened: (§3)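 HSC-2 cells grown in 6-well plates for 24 h, then exposed to 0.1, 0.2, 0.3 and 0.4 µM for 24 h. Cells scraped into lysis buffer and run on 8% SDS-PAGE, then transferred to PVDF. Cleaved PARP (Asp214) detected with a human-specific antibody on X-ray film.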

[13] = test system: HSC-2; assay: Induction of apoptosis in human HSC2 cells assessed as PARP1 cleavage after 24 hrs by SDS-PAGE method; format: functional, cell-based; procedure, shortened: as §3
[14] = test system: HSC-2; assay: Potency index, ratio of CC50 for mephalan to CC50 for test compound against human HSC2 cells; format: functional
[15] = test system: HSC-3; assay: Potency index, ratio of CC50 for mephalan to CC50 for test compound against human HSC3 cells; format: functional
[16] = test system: HSC-4; assay: Potency index, ratio of CC50 for mephalan to CC50 for test compound against human HSC4 cells; format: functional
[17] = test system: HSC-2; assay: Induction of apoptosis in human HSC2 cells assessed as cell death after 24 hrs by Annexin-V-FITC/PI-based flow cytometric analysis; format: functional
Procedure, shortened: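 HSC-2 cells treated in RPMI for 24 h at 37 °C at 0.5, 1.0 and 2.0 µM. Early and late apoptotic fractions measured by flow cytometry after Annexin-V-FITC/propidium iodide staining.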

COCCS(=O)(=O)CCC(=O)N1C/C(=C\c2ccc(F)cc2)C(=O)/C(=C/c2ccc(F)cc2)C1
IC50 [1]: 1120 nM | IC50 [2]: 610 nM | IC50 [3]: 2450 nM

COCC[S+](C)CCC(=O)N1C/C(=C\c2ccccc2)C(=O)/C(=C/c2ccccc2)C1.F[B-](F)(F)F (stereo not given)
IC50 [1]: 1340 nM | IC50 [2]: 1400 nM | IC50 [3]: 3450 nM | CC50 [4]: 1560 nM | CC50 [5]: 1430 nM | CC50 [6]: 1360 nM | CC50 at 48 h [7]: 10.1 µM | CC50 at 48 h [8]: 6.25 µM | Selectivity Index [9]: 5.24 | Selectivity Index [10]: 5.72 | Selectivity Index [11]: 6.02

COCCSCCC(=O)N1C/C(=C\c2ccc(OC)cc2)C(=O)/C(=C/c2ccc(OC)cc2)C1
IC50 [1]: 7080 nM | IC50 [2]: 6310 nM | IC50 [3]: 13200 nM | CC50 [4]: 1970 nM | CC50 [5]: 2270 nM | CC50 [6]: 1630 nM | CC50 at 48 h [7]: 17.2 µM | CC50 at 48 h [8]: 15.5 µM | Selectivity Index [9]: 8.33 | Selectivity Index [10]: 7.23 | Selectivity Index [11]: 10.1

COCCSCCC(=O)N1C/C(=C\c2ccc(OC)c(OC)c2)C(=O)/C(=C/c2ccc(OC)c(OC)c2)C1
Activity [12]: Active | IC50 [1]: 1810 nM | IC50 [2]: 1840 nM | IC50 [3]: 1570 nM | CC50 [4]: 400 nM | CC50 [5]: 1220 nM | CC50 [6]: 860 nM | CC50 at 48 h [7]: 9.83 µM | CC50 at 48 h [8]: 8.07 µM | Selectivity Index [9]: 22.4 | Selectivity Index [10]: 7.34 | Selectivity Index [11]: 10.4

COCCOCCC(=O)N1C/C(=C\c2ccccc2)C(=O)/C(=C/c2ccccc2)C1
IC50 [1]: 1840 nM | IC50 [2]: 1760 nM | IC50 [3]: 6240 nM | CC50 [4]: 1010 nM | CC50 [5]: 1320 nM | CC50 [6]: 1220 nM | CC50 at 48 h [7]: 9.24 µM | CC50 at 48 h [8]: 8.84 µM | Selectivity Index [9]: 8.95 | Selectivity Index [10]: 6.85 | Selectivity Index [11]: 7.41

COCCSCCC(=O)N1C/C(=C\c2ccc([N+](=O)[O-])cc2)C(=O)/C(=C/c2ccc([N+](=O)[O-])cc2)C1
Activity [13]: Dose-dependent effect | IC50 [1]: 1370 nM | IC50 [2]: 1290 nM | IC50 [3]: 2130 nM | CC50 [4]: 400 nM | CC50 [5]: 390 nM | CC50 [6]: 300 nM | CC50 at 48 h [7]: 3.52 µM | CC50 at 48 h [8]: 2.59 µM | Ratio [14]: 35 | Ratio [15]: 35 | Ratio [16]: 35 | Activity [17]: Dose-dependent effect | Selectivity Index [9]: 7.65 | Selectivity Index [10]: 7.85 | Selectivity Index [11]: 10.2

COCCSCCC(=O)N1C/C(=C\c2ccccc2)C(=O)/C(=C/c2ccccc2)C1
IC50 [1]: 1340 nM | IC50 [2]: 1230 nM | IC50 [3]: 3000 nM | CC50 [4]: 1300 nM | CC50 [5]: 1470 nM | CC50 [6]: 1220 nM | CC50 at 48 h [7]: 9.67 µM | CC50 at 48 h [8]: 7.58 µM | Selectivity Index [9]: 6.64 | Selectivity Index [10]: 5.87 | Selectivity Index [11]: 7.07
